In the library only some 3.7% were active in any assay of this set; here they are far more common.
core dimer inh – HCV core protein dimerization inhibition; TR-FRET GST/Flag-core106 dimerization, 1536-well; inhibition, % at 5 µM; actives 0.33% (n = 300,000); AID 1899;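 active means inhibition above the mean of all tested compounds plus 3 SD, set per screening campaign, cut at about 45% in these data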
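assay system = GST-tagged and Flag-tagged HCV core protein residues 1-106 | controls = unlabelled core106 and no-GST-core106 wells | incubation = compound-protein-antibody incubation 4 h at 22.5 °C | probe or stimulus = Eu donor and XL665 acceptor anti-tag antibodies | read-out = % inhibition based on acceptor/donor emission ratio | signal = TR-FRET 671 and 617 nm emission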
TAAR1 antag – antagonists of human TAAR1 | CHO RD-HGA16 TAAR1, Fluo-8 calcium fluorescence, antagonist | inhibition, % at 3 µM | actives 1.5% (n = 360,000) | Q96RJ0 | AID 624466;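 active means inhibition above a per-plate cutoff, the mean inhibition of test compounds on that plate plus 3 SD, cut at about 49% in these data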;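 further: 0% = DMSO plus EC80 beta-PEA response and 100% = DMSO alone without agonist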
Target sequence (Q96RJ0 whole entry, looked up): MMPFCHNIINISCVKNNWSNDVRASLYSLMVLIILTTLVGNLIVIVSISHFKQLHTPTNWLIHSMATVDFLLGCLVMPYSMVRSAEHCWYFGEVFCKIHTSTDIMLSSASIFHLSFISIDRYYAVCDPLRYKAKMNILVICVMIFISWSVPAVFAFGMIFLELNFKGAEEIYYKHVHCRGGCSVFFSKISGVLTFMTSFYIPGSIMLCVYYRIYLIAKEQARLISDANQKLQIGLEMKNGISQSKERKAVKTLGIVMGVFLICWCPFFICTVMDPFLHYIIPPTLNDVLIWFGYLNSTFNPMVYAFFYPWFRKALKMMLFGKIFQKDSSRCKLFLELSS
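Test system: RD-HGA16 CHO cells with stable hTAAR1 and Gα16 / Probe or stimulus: EC80 β-phenethylamine stimulus / Times: seeding 17-24 h prior, 75-min 37 °C, 30-min RT dye loading / Detection: Fluo-8 calcium-sensitive fluorescence / Read-out basis: % inhibition scaled between DMSO and EC80 PEA controls / Repeats: singlicate, one well per test compound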
TAAR1 ag – agonists of human TAAR1. Q96RJ0. CHO RD-HGA16 TAAR1, Fluo-8 calcium fluorescence; vehicle wells 0%, saturating PEA agonist 100%. activation, % at 3 µM. actives 0.99% (n = 360,000);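 active means activation above the mean activation of all test compounds in the run plus 3 SD, cut at about 38% in these data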
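Assay system: CHO-derived RD-HGA16 cells with stable Gα16 and human TAAR1; timing: 17-24 h seeding, 75 min 37 °C dye, 30 min RT; read-out: % activation from peak over basal fluorescence ratio, DMSO-to-PEA scaled; measured by: kinetic Fluo-8 calcium fluorescence; benchmarks: low control DMSO, high control PEA (EC100); doses: 3 µM single concentration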
NS3 helicase inh – HCV NS3 helicase inhibition | NS3 helicase DNA unwinding, Cy5 molecular beacon fluorescence | AID 1800 | inhibition, % at 10.9 µM | actives 0.56% (n = 290,000);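 active means inhibition above the mean of all tested compounds plus 3 SD, set per campaign, cut at about 35% in these data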;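 further: 0% = DMSO wells and 100% = thioflavine S control wells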
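System: Hepatitis C virus NS3 helicase domain fragment enzyme | Reagent: Annealed dual-labelled DNA beacon duplex, ATP-started | Compound dosing: 10.9 µM single point, 0.8% DMSO | Incubation: 1 h reaction at 25 °C, ATP-initiated | Technique: Cy5 fluorescence | Evaluation: Percent inhibition from t60/t0 fluorescence ratio | Benchmarks: Low DMSO, high thioflavine S at 110 µM | Replication: Singlicate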
rCAG binder – molecules binding r(CAG) RNA repeats; r(CAG) RNA repeat, TO-PRO-1 dye displacement fluorescence; inhibition, % at 3 µM; actives 1.3% (n = 370,000); AID 651821;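 active means inhibition above the plate cutoff, the mean of all test compounds on that plate plus 3 SD, cut at about 35% in these data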;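 further: 0% = DMSO alone and 100% = 100 µM mitoxantrone as full dye displacement; higher means more dye released from RNA so lower well fluorescence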
NS3 helicase cf – confirmation of Hepatitis C virus NS3 helicase inhibitors; shares compounds with NS3 helicase inh; NS3 helicase DNA unwinding, Cy5 molecular beacon fluorescence; inhibition, % at 10.9 µM; actives 31% (n = 1,600); AID 1943;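 active means inhibition above the mean of all tested compounds plus 3 SD, cutoff set per campaign, cut at about 36% in these data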
FID counter trip – intercalator displacement, NS3 helicase counter-screen | shares compounds with NS3 helicase inh | DNA fluorescent intercalator displacement, fluorescence | inhibition, % at 7.9 µM | actives 4% (n = 1,600); in the data active means inhibition above about 37%;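 further: 0% = vehicle and 100% = reference compound; higher means more displacement of ethidium bromide from the DNA hairpin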
* = called active by the depositor; i = inactive; . = not tested or not shown.

SMILES	core dimer inh	TAAR1 antag	TAAR1 ag	NS3 helicase inh	rCAG binder	NS3 helicase cf	FID counter trip
COc1ccc(OC)c(-c2c3cc(O)c(=O)cc-3oc3cc(O)c(O)cc23)c1	38.6	.	.	43.9*	.	86.7*	i
CCCCCC(=O)Nc1nc(C)c(-c2csc(Nc3cc(OC)ccc3OC)n2)s1	4.0	27.2	3.5	39.4*	33.6	4.0	26.4
N#CC1=C(SCC(=O)c2ccccc2)NC2=C(C(=O)CCC2)C1c1ccco1 (stereo not drawn)	-4.0	8.1	7.3	38.1*	18.1	-10.1	-1.2
CN1CCN(S(=O)(=O)c2ccc(N3CCN(C(c4ccccc4)c4ccccc4)CC3)nc2)CC1	3.3	8.2	0.8	42.5*	0.6	8.1	51.3*
C=CCN1C(=O)[C@@H](CC(=O)NCCCOC)[C@]2(C(=O)OCC)CCCCC/C=C/12	.	.	.	.	1.1	.	.
Cc1cccc(OCc2nc(C#N)c(NCc3ccc4c(c3)OCO4)o2)c1	1.3	36.7	12.0	-2.0	-1.2	.	.
Cc1ccc(NC(=O)COC(=O)C2CC3C=CC2C3)cc1S(=O)(=O)N1CCCCC1 (stereo not drawn)	5.6	36.4	8.9	62.3*	-2.5	-3.0	-20.4
Cc1ccccc1S(=O)(=O)N1CCC(c2nc3ccccc3o2)CC1	.	.	.	.	0.3	.	.
CC(/C=N/NC(=O)Cc1cc(=O)[nH][nH]1)=C\c1ccccc1	-4.0	5.3	4.7	39.4*	10.8	-6.4	2.6
CCCN(CC#CC(O)(c1ccccc1)c1cccnc1)CCC (stereo not drawn)	-2.6	1.4	5.9	44.6*	-9.0	-9.9	4.3
Cc1ccc(NC(=O)/C(=C\c2ccc([N+](=O)[O-])cc2)NC(=O)c2ccccc2)cc1	4.5	-4.1	1.2	-6.8	8.4	.	.
COc1ccc(NC(=O)c2ccc(N3C(=O)C4CC=C(Cl)CC4C3=O)cc2)cc1 (stereo not drawn)	44.0	9.1	7.5	-2.9	17.7	.	.
C#CCOc1c(Cl)cc(/C=C2/C(=O)ON=C2C)cc1OCC	2.3	-7.4	0.5	56.6*	10.1	71.4*	16.1
O=C1c2ccccc2-c2onc3ccc(NCc4ccco4)c1c23	-49.0	.	.	40.8*	.	21.1	-88.4
O=C1C(=O)N(Cc2ccncc2)C(c2cccc(O)c2)/C1=C(\O)c1ccc2c(c1)OCCO2 (stereo not drawn)	-12.0	-4.4	1.8	41.3*	6.0	-8.9	11.5
O=C(c1cc(-c2cccnc2)nc2ccc(Cl)cc12)N1CCN(S(=O)(=O)c2cccs2)CC1	6.6	51.2*	9.6	-8.6	4.2	.	.
COc1ccc(/C=C2\CC3(OC(=O)C4CCCCC4)CCCN2C3)cc1 (stereo not drawn)	.	.	.	.	3.4	.	.
O=C(CSc1ccc(-c2ccco2)nn1)NCc1ccc(F)cc1	3.1	-9.5	1.0	2.6	2.4	.	.
CCOC(=O)c1c(NC(=O)C2C3C=CC(C3)C2C(=O)O)sc2c1CCC(C)C2 (stereo not drawn)	12.6	0.1	7.9	36.9*	33.8	75.4*	-30.6
O=C(NNC(=S)NC(=O)c1cccc([N+](=O)[O-])c1)c1ccc(O)cc1	3.6	0.8	-1.6	10.6	8.7	.	.
CCN(CC)C(=O)CSc1nnc(-c2cccs2)o1	.	.	.	.	-1.3	.	.
O=C(Cc1cnn(-c2ccccc2)c1)c1ccc(O)c(O)c1O	-13.4	-5.7	12.6	28.9	34.0	.	.
COC(=O)[C@]12C[C@H](CC(=O)NCc3ccc(OC)c(OC)c3)C(=O)N(CCc3ccc(OC)c(OC)c3)C1=C[C@H](C(C)C)O[C@@H]2C1CC1	.	.	.	.	2.5	.	.
Cc1ccccc1N1CC(=O)N(c2ccccc2C)CC1=O	1.2	3.3	7.4	-5.4	-1.9	.	.
O=C(NCc1ccccc1)C1=C[C@@H](c2csc3ccccc23)C[C@@H](OCc2ccc(CO)cc2)O1	22.6	44.6	7.9	-15.3	3.9	.	.
SMILES	core dimer inh	TAAR1 antag	TAAR1 ag	NS3 helicase inh	rCAG binder	NS3 helicase cf	FID counter trip
Cc1ccc(Cn2c(/C=C/c3ccco3)nc3ccccc32)cc1	8.8	-6.4	-2.2	42.9*	5.1	-13.1	-1.5
Cc1sc(NC(=O)/C=C/C(=O)O)c(C(N)=O)c1-c1ccc(C(C)(C)C)cc1	8.6	-16.7	-0.4	36.5*	30.7	59.5*	-13.8
CSC[C@@H]1NC(=S)N(c2ccc(C)cc2)C1=O	34.4	-0.2	-0.5	36.4*	25.2	-12.0	16.9
COC(=O)CN1C(=O)[C@H]2[C@@H](c3ccc(C)o3)N3C(=O)CN(CCO)C(=O)[C@@]3(Cc3ccccc3)[C@H]2C1=O	3.1	14.0	-0.1	45.5*	-0.4	-7.1	2.8
C=CCn1c(SCC(=O)N2CCOCC2)nc2scc(-c3ccco3)c2c1=O	15.2	.	.	15.1	.	.	.
c1ccc(-c2cccc3[nH]cc(-c4ccccc4)c23)cc1	.	.	.	.	2.5	.	.
O=C(COC(=O)c1cccc(O)c1)Nc1ccc(OC(F)F)cc1	0.0	-13.5	11.0	-8.4	-0.6	.	.
Cc1cc(-c2nc3c4c5c(sc4[nH]c(=O)n3n2)CCC5)c(C)o1	55.4*	.	.	41.2*	.	76.2*	8.0
CC(=O)c1cc(-c2cccc([N+](=O)[O-])c2)c(=O)n2c1CCC2	.	.	.	.	4.8	.	.
O=C1NC(=S)S/C1=C\c1ccc(SCc2ccco2)o1	-10.3	.	.	75.8*	.	81.0*	31.1
COc1cccc(C(N)=O)c1OC(=O)Cc1ccccc1F	-0.1	-9.3	-2.1	39.5*	10.1	2.2	13.5
Nc1c(C(=O)NC2CCCC2)sc2nc(-c3cccs3)ccc12	26.1	-2.4	3.7	56.3*	27.5	-16.2	5.5
CCOC(=O)C1=CCN(S(=O)(=O)c2ccccc2C)C1c1ccc(Br)cc1 (stereo not drawn)	.	33.1	5.8	.	-1.1	.	.
COc1cccc(CN2CCC(C(=O)Nc3ccc(-c4cccc(C)c4)cc3)CC2)c1O	-5.5	12.4	37.9*	-46.4	6.9	.	.
O=C(NCCO)C1(C(=O)C2CC2)CC(c2ccccn2)=NO1 (stereo not drawn)	.	.	.	.	-0.1	.	.
